HSF1 activator = increases HSF-1 driven luciferase reporter signal; activation, % at 9 µM; actives 1.7% (n = 300,000); NIH3T3-HGL HSF-1 luciferase reporter, MG132, 8 h; 100% = twice DMSO control signal;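 active = mean replicate activation of at least 50% with a set share of replicates each reaching 50%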;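 also: 0% = median of the neutral control wells and 100% = twice that signal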
HIF activator = HIF pathway transcriptional activation | U2OS HRE-luciferase reporter, luminescence; normalized: DMSO 0%, desferrioxamine 100% | activation, % at 7.5 µM (by protocol) | actives 0.32% (n = 300,000) | AID 1910;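 active = mean activation of at least 10% of the iron chelator positive control signal, with at least half of replicates also reaching 10%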
HSF1 inh = HSF1 inhibition | actives 0.77% (n = 300,000) | NIH3T3-HGL HSE-luciferase, MG132-induced, luminescence 8 h; active compounds read low | activity change, negative = inhibition, % at 7.5 µM (by protocol);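 active = more than half of replicate wells show activity change below -50%, luminescence cut by over half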;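 also: luciferase reports HSF-1 transcriptional activity via heat shock element; 0% = median of DMSO wells and -100% = zero luminescence signal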
T cruzi inh = T. cruzi replication inhibition; inhibition, % (concentration not given with the values); actives 1.4% (n = 300,000); T. cruzi beta-gal in NIH3T3, luminescence, 90 h; AID 1885;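 active = mean inhibition across valid replicates above about 55%, limit read from the data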;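 also: signal also drops with host cell toxicity which is not excluded here; 0% = plate median of DMSO wells and 100% = zero luminescence signal; higher percent means less beta-gal luminescence so fewer parasites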
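Incubation – ≥90 h infection period, 3 h prior cell attachment · System – NIH/3T3 fibroblasts plus reporter T. cruzi · Doses – compound pinned at 50 nL/well, DMSO · Read-out basis – percent inhibition of parasite-derived β-gal signal · Signal – luminescent β-galactosidase signal after 60 min lysis · Also added – 5000 T. cruzi trypomastigotes/well · Medium – Low-serum DMEM with 2% FBS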
Calb FLC = C. albicans growth modulation with fluconazole | C. albicans CaCi-2 + fluconazole, Alamar Blue growth, 48 h | growth inhibition, % (test concentration not listed) | actives 0.57% (n = 300,000) | AID 1979;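 active = growth inhibition above about 58% in most replicates, limit read from the data, passing the limit was not always enough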;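 also: all wells also contain fluconazole at 8 µg/ml as a sub-toxic cotreatment; 0% = median of DMSO wells and 100% = median of geldanamycin control wells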
The depositor's hits bear a star; ? = inconclusive; . = not tested or not shown. Sampled rows, rich in hits. Any-hit rate of the full collection: about 4.4%.

SMILES	HSF1 activator	HIF activator	HSF1 inh	T cruzi inh	Calb FLC
Cc1ccc(S(=O)(=O)NCC(C)NC(=O)CN2CCOCC2)cc1 (stereo not given)	7	0	5	-5	-1
O=c1[nH]cc(S(=O)(=O)N2CCOCC2)c(=O)[nH]1	-1	0	4	-6	-2
COc1ccc(CN2CCN(Cc3cccc4nonc34)CC2CCO)c(C)c1C (stereo not given)	22	-1	9	66*	-20
Cc1ccc2c(c1)C=CC(C)(C)S2=O (stereo not given)	18	-1	15	-12	-5
Cc1ccc2c(c1)N(C(=O)CCC(=O)O)CCO2	-5	0	3	-20	-7
NC(=O)C1CCN(C(=O)c2ccc([N+](=O)[O-])cc2NC(=O)c2cccs2)CC1	-5	0	1	-4	-4
Cc1nn(-c2cc(N3CCCCCC3)ccc2[N+](=O)[O-])c(=O)c2ccccc12	-4	0	-3	25	-5
COc1cc(/C=C/C(=O)N2CCN(C(=O)/C=C/c3cc(OC)c(OC)c(OC)c3)CC2)cc(OC)c1OC	32	0	13	0	17
O=C(NC1CCCC1)c1ccc([N+](=O)[O-])s1	-4	-50	-13	72*	-4
COc1cc(NC(=O)c2cc3ccccc3cc2OC)ccc1NC(=O)c1cccs1	-58	-1	-58*	34	-11
C=CCSc1n[nH]c(-c2cccs2)n1	15	-1	2	-9	-18
COc1ccccc1CNc1ccc2c(c1)CCC2	-32	0	-22	55*	-4
Cc1nc(CCNC(=O)CC2C(=O)NCCN2Cc2ccc(F)cc2)sc1C (stereo not given)	-1	0	-4	3	2
CCN=c1scc(-c2ccc(F)cc2)n1/N=C/c1ccccn1	34	5	10	14	3
CCCCN(C)S(=O)(=O)c1ccc(C(=O)Nc2nnc(-c3cccs3)o2)cc1	-12	0	-10	57*	84*
COc1cccc(CC2CC(=O)N(c3ccc4c(C)cc(=O)oc4c3)C2=O)c1 (stereo not given)	-5	-1	-2	-16	2
CCOC(=O)n1c(SCC(N)=O)nc2ccccc21	-73	-1	-65*	-8	2
CCOC(=O)c1c(C)[nH]c(C2=NNC(=Nc3cccc(Cl)c3)SC2)c1C	-75	0	-75*	41	31
N#C/C(=C/c1ccc(C(=O)O)cc1)C(=O)Nc1ccccc1	0	0	-3	-9	-24
Cc1ccc2c(CN3CCCCC3CCO)cc(=O)oc2c1 (stereo not given)	12	0	-5	-5	-10
Cc1ccc(-c2cc(C(F)F)nc(NCc3cccnc3)n2)cc1	26	0	9	60*	?
CCCC(=O)Nc1cc2c(cc1C(=O)c1ccccc1)OCCO2	-10	0	-8	12	-33
O=C1C=CC(=O)N1c1cccc(-c2ccccc2)c1	48	0	41	-15	4
O=[N+]([O-])c1cccc(C2CC(c3ccccc3)=NN2c2ccccc2)c1 (stereo not given)	16	3	5	47	-4
Cc1ccc(OCC(=O)N/N=C\c2ccc(C)o2)c([N+](=O)[O-])c1	12	0	-5	0	-8
Cc1ccc(NC(=O)c2cnc3ccccc3n2)cc1C	62*	3	23	-9	1
CCN(C(=O)c1cccs1)c1nc(-c2ccc(OC)cc2)cs1	25	2	27	30	-5
COc1ccc2c(c1)Cc1sc(NC(=O)c3ccco3)nc1-2	77*	2	42	37	-4
Cc1cc([N+](=O)[O-])ccc1NCc1ccccc1	19	.	11	0	6
CCOC(=O)C1=C(C)NC2=C(C(=O)c3ccccc32)C1c1ccc([N+](=O)[O-])o1 (stereo not given)	11	0	5	58*	2
